ABHD4 inh: ABHD4 (mouse) inhibition, primary FP screen | Q8VD66 | purified mABHD4, FP-Rh probe fluorescence polarization | inhibition, % at 8.92 µM | hit rate 0.54% among 370,000;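 active = inhibition exceeding the mean over every tested compound plus 3 SD, cut at about 30% in these data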
Target sequence (Q8VD66 whole entry, looked up): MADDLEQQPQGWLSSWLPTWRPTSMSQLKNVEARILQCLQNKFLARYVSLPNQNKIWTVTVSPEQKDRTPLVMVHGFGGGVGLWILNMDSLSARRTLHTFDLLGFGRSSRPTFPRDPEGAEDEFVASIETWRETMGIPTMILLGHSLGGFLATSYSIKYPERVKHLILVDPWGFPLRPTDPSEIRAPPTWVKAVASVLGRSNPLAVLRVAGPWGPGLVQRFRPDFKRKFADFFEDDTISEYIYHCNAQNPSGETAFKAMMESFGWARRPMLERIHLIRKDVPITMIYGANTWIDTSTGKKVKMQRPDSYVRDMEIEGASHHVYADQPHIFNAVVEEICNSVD
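Assay system: mouse ABHD4 enzyme, wild type / Also added: fluorescent activity-based probe FP-Rh / Doses: single nominal dose of 8.92 µM, 0.89% DMSO final / Timing: 45 min compound pre-incubation plus 60 min probe step, 25 °C / Signal: FP readout, ex 525 nm / em 598 nm / Control set: S159A mutant/DMSO as 100%, compound-well median as 0%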
SIAE inh: inhibitors of human sialic acid acetylesterase SIAE | inhibition, % at 9.66 µM | SIAE FP-Rh probe binding, fluorescence polarization | Q9HAT2 | hit rate 0.69% among 370,000 | AID 1053197;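 active = inhibition above a cutoff: mean of compounds within the control limits plus 3 SD of those, cut at about 17% in these data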
PRMT1 inh: inhibitors of human PRMT1. Q99873. hit rate 1.3% among 370,000. recombinant PRMT1, activity-based probe fluorescence polarization. inhibition, % at 2.79 µM. AID 652257;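 active = inhibition above about 21% made by adding two undisclosed values, limit read from the data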
Target sequence (Q99873 whole entry, looked up): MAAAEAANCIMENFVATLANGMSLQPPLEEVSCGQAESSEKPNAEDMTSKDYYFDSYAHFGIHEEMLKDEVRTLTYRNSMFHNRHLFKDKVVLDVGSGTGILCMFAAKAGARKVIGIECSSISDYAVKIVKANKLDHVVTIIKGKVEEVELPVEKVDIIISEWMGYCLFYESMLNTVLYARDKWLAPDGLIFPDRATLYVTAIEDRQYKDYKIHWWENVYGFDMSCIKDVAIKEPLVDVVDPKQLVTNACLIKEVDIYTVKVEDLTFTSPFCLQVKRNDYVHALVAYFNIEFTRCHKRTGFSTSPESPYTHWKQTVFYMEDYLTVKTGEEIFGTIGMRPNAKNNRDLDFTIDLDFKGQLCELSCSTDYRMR
TCR-CD3 inh: inhibitors of human TCR-CD3 interaction; inhibition, % at 9.4 µM; AID 651800; hit rate 0.37% among 360,000; TAMRA-labeled TCR probe fluorescence, biochemical; in the data active = inhibition above about 19%;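 note: recombinant mutant TCR 2C K166C tagged with TAMRA read by polarization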
rCAG binder: molecules binding r(CAG) RNA repeats; r(CAG) RNA repeat, TO-PRO-1 dye displacement fluorescence; hit rate 1.3% among 370,000; inhibition, % at 3 µM; AID 651821;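 active = inhibition above the plate cutoff, the mean of all test compounds on that plate plus 3 SD, cut at about 35% in these data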;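 note: higher means more dye released from RNA so lower well fluorescence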
HTRA1 inhibitor: inhibitors of human serine peptidase HTRA1. Q92743. recombinant HTRA1, FP-rhodamine activity-based probe, fluorescence polarization. inhibition, % at 5.96 µM. hit rate 0.5% among 340,000. AID 504803; in the data active = inhibition above about 36%
PRMT1 confirm: PRMT1 (human) inhibition, FP confirmation; shares compounds with PRMT1 inh; inhibition, % at 2.79 µM; recombinant His-PRMT1, activity-based probe fluorescence polarization; hit rate 42% among 3,300;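 active = mean inhibition across replicates above the hit cutoff derived for the earlier primary screen, cut at about 22% in these data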
ABHD4 confirm: confirmation of mouse ABHD4 inhibitors | purified mABHD4, FP-Rh probe fluorescence polarization | AID 720658 | hit rate 55% among 1,800 | inhibition, % at 8.92 µM | shares compounds with ABHD4 inh;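 active = mean inhibition across replicates above the hit cutoff set in the primary screen, cut at about 30% in these data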
Of the large screens only hits and unclear results are named; the others gave an inactive call (follow-up assays come after a bar, where shown); ! = not confirmed by another sample. Rows were chosen to be rich in hits. Some 3.5% of all compounds tested hit in one or more screens of this group.

CCOc1ccc(C(C)=O)cc1Cc1c(O)[nH]c(=S)[nH]c1=O	none
O=C(O)C(Br)Br	none (no result: HTRA1 inhibitor)
O=[N+]([O-])c1ccc(N2CCOCC2)c2c1no[n+]2[O-]	PRMT1 inh 27 | PRMT1 confirm inactive
S=P(NCCNP(=S)(N1CC1)N1CC1)(N1CC1)N1CC1	PRMT1 inh 58 | PRMT1 confirm inactive
O=C1C2CC=CCC2C(=O)N1SC(Cl)(Cl)Cl (stereo unspecified)	PRMT1 inh 75 (no result: HTRA1 inhibitor) | PRMT1 confirm 87
Cc1cc(N2CCNC[C@H]2C)ccc1N1CC[C@@H](O)C1	PRMT1 inh 51 (no result: HTRA1 inhibitor) | PRMT1 confirm inactive
CCc1ccc(/C=C(/C#N)C(N)=S)cc1	PRMT1 inh 30 | PRMT1 confirm inactive
Cc1cccc(N2CCc3c2nc2ccccc2c3N)c1	PRMT1 inh 33! | PRMT1 confirm inactive
C=CCN1C(=O)NC(=O)/C(=C/c2cccn2C)C1=O	none
C=CCn1c(O)c(C(CC)=Nc2ccc(N(C)C)cc2)c(=O)[nH]c1=O	ABHD4 inh 43, PRMT1 inh 33 (no result: HTRA1 inhibitor) | ABHD4 confirm inactive
Cc1cc2c(C(F)(F)F)cc(=O)oc2c2c1NCCC2	PRMT1 inh 38 | PRMT1 confirm 58
O=[N+]([O-])c1ccc(N2CCOCC2)c2cccnc12	none
Cc1ccccc1-n1c(O)c(C=Nc2ccc(N(C)C)cc2)c(=O)[nH]c1=O	ABHD4 inh 40, PRMT1 inh 21 | ABHD4 confirm inactive
CCOc1cccc(=NC2CCCCC2)c2c(C)n(C)c(C)c12	PRMT1 inh 47 (no result: HTRA1 inhibitor) | PRMT1 confirm inactive
C=CCN1CC[C@]23c4c5ccc(O)c4OC2C(=O)CC[C@@]3(O)[C@H]1C5 (stereo partly specified)	none (no result: HTRA1 inhibitor)
O=C1NC(=O)N(c2ccccc2)C(=O)/C1=C\C=C\c1ccccc1	none (no result: HTRA1 inhibitor)
COc1ccc(CN2C(=O)NC(=O)/C(=C/c3cc(OC)c(OC)c(OC)c3)C2=O)cc1	none
COc1ccc(C(=O)C2CCCN(CC3CCCCC3)C2)cc1OC (stereo unspecified)	none (no result: HTRA1 inhibitor)
O=CC(Br)P(=O)(N1CCOCC1)N1CCOCC1 (stereo unspecified)	PRMT1 inh 26 (no result: HTRA1 inhibitor) | PRMT1 confirm 31
CCOC(=O)[C@]12Cc3cc(Cl)ccc3[C@H]1N(C(C)C)C(=O)c1ccccc12	none (no result: HTRA1 inhibitor)
CCOC(=O)[C@]12Cc3cc(C)ccc3[C@H]1N(C)C(=O)c1cc(OC)ccc12	none (no result: HTRA1 inhibitor)
O=C(N/N=C/C1C(=O)NC(=S)N(c2ccccc2)C1=O)c1cc(Br)c(O)c(Br)c1 (stereo unspecified)	ABHD4 inh 42 | ABHD4 confirm 48
CC(C)(C)n1nnnc1C(c1ccnc2ccccc12)N1CCC2(CC1)C(=O)NCN2c1ccccc1 (stereo unspecified)	none (no result: HTRA1 inhibitor)
O=C1C=C2c3ccccc3CC(C(=O)O)C2CC1 (stereo unspecified)	none (no result: HTRA1 inhibitor)
CN1C(=O)NC(=O)/C(=C/c2ccc([N+](=O)[O-])s2)C1=O	PRMT1 inh 31 | PRMT1 confirm 58
CCN(CC)c1ccc(N=Cc2c(O)n(-c3ccc(OC)cc3)c(=O)[nH]c2=O)cc1	ABHD4 inh 38 | ABHD4 confirm inactive
CCOc1ccc(N2C(=O)NC(=O)/C(=C/c3cnc(SC)nc3)C2=O)cc1	none
O=c1[nH]sc2cc(F)ccc12	PRMT1 inh 73 | PRMT1 confirm 69
CC(C)(C)n1nnnc1C1CN=C(c2ccccc2)c2cc(Cl)ccc2N1 (stereo unspecified)	none (no result: TCR-CD3 inh, HTRA1 inhibitor)
Cc1ccc(CN2CCC3CCC(C3)C2)c(O)c1 (stereo unspecified)	none
COC(=O)C1=C(C(=O)OC)C2OC1c1cc3ccccc3cc12	PRMT1 inh 64 | PRMT1 confirm 46
O=C(OCC(=O)c1ccc([N+](=O)[O-])cc1)/C(=C/c1ccc(Cl)cc1)NC(=O)c1ccccc1	PRMT1 inh 46 | PRMT1 confirm inactive
S=P(NCCSCc1ccccc1)(N1CC1)N1CC1	PRMT1 inh 29 | PRMT1 confirm inactive
C=C1C(=O)OC2CCN3CC=C(COC(=O)C(C)(O)C4(CO4)C1C)C23 (stereo unspecified)	none (no result: HTRA1 inhibitor)
CCOC(=O)C1SC2(C(F)(F)F)CC1(O)c1c(C)cc(C)nc1O2 (stereo unspecified)	PRMT1 inh 73 | PRMT1 confirm 63
CC1CN1P(=O)(Oc1ccccc1)N1CC1C (stereo unspecified)	none
N#CSCC(=O)N1c2ccccc2CCc2ccccc21	PRMT1 inh 58 | PRMT1 confirm 50
Cc1cc(N2CCNC[C@H]2C)ccc1N1CCN[C@@H](C)C1	none (no result: HTRA1 inhibitor)
Nc1ncc([N+](=O)[O-])s1	none
C[C@@H]1CNCCN1c1ccc(N2CC[C@@H](O)C2)c(C#N)c1	none (no result: HTRA1 inhibitor)
O=C(NCCN1CCC2(CC1)C(=O)NCN2c1ccccc1)c1cccc2c1-c1ccccc1C2=O	none (no result: HTRA1 inhibitor)
N#C/C(=C\c1ccc(O)cc1)C(=O)O	none
CN1CCc2cc(O)cc3c2[C@H]1Cc1ccc(O)c(O)c1-3	ABHD4 inh 57, PRMT1 inh 79 | ABHD4 confirm inactive
O=C1NC(=O)C(=Cc2ccc(SC3CCCCC3)o2)C(=O)N1	PRMT1 inh 26 | PRMT1 confirm inactive
C=CCn1c(O)c(C(CC)=Nc2ccc3c(c2)CCC3)c(=O)[nH]c1=O	none
COc1ccc(C(C)=O)cc1Cc1c(O)[nH]c(=S)[nH]c1=O	PRMT1 inh 28 | PRMT1 confirm inactive
Nc1ccc2ccc3cccc[n+]3c2c1	PRMT1 inh 175 | PRMT1 confirm 150
Cn1cc(P(=S)(c2ccccc2)c2ccccc2)c2ccccc21	none (no result: TCR-CD3 inh, rCAG binder, HTRA1 inhibitor)
O=C(N/N=C/c1c(O)n(Cc2ccc(F)cc2)c(=S)[nH]c1=O)c1ccncc1	ABHD4 inh 32 | ABHD4 confirm 37
CC1CN1P(=S)(c1ccccc1)N1CC1C (stereo unspecified)	PRMT1 inh 36 | PRMT1 confirm inactive
COc1ccc(-n2c(=S)[nH]c3ccc(C)cc3c2=O)cc1	ABHD4 inh 32 | ABHD4 confirm inactive
c1ccc(Cc2cnc(N3CCNCC3)nc2)cc1	PRMT1 inh 45 (no result: HTRA1 inhibitor) | PRMT1 confirm inactive
Nc1ccc2nonc2c1[N+](=O)[O-]	PRMT1 inh 92 | PRMT1 confirm 78
C[C@@H]1CNCCN1c1ccc(N2CC[C@H](O)C2)c(C#N)c1	none (no result: HTRA1 inhibitor)
COP(=S)(OC)SCN1C(=O)c2ccccc2C1=O	PRMT1 inh 59 | PRMT1 confirm 76
CN(c1ccc(O)cc1)c1ccc([N+](=O)[O-])c2nonc12	none
Cc1cccc(C)c1-n1nnnc1C(C1CC1)N1CCC2(CC1)C(=O)NCN2c1ccccc1 (stereo unspecified)	none (no result: HTRA1 inhibitor)

Compound activity (PubChem BioAssay)
